According to ChEMBL document CHEMBL4118253, “Expedient synthesis and biological evaluation of alkenyl acyclic nucleoside phosphonate prodrugs” (Bioorg Med Chem, 2018):

What was measured:
Human alphaherpesvirus 1 [1] = assay: Antiviral activity against Herpes simplex virus 1 KOS infected in HEL cells assessed as inhibition of virus-induced cytopathicity; format: functional, organism-based; settings: Human alphaherpesvirus 1, KOS
Human alphaherpesvirus 2 = assay: Antiviral activity against Herpes simplex virus 2 G infected in HEL cells assessed as inhibition of virus-induced cytopathicity; format: functional, organism-based; settings: Human alphaherpesvirus 2, strain G
Human alphaherpesvirus 1 [2] = assay: Antiviral activity against acyclovir-resistant thymidine kinase deficient Herpes simplex virus 1 KOS infected in HEL cells assessed as inhibition of virus-induced cytopathicity; format: functional, organism-based; settings: Human alphaherpesvirus 1, KOS
Vaccinia virus = assay: Antiviral activity against Vaccinia virus infected in HEL cells assessed as inhibition of virus-induced cytopathicity; format: functional, organism-based; settings: Orthopoxvirus vaccinia
Human adenovirus 2 = assay: Antiviral activity against Adenovirus 2 infected in HEL cells assessed as inhibition of virus-induced cytopathicity; format: functional, organism-based; settings: Human mastadenovirus C
Human coronavirus 229E = assay: Antiviral activity against Human coronavirus 229E infected in HEL cells assessed as inhibition of virus-induced cytopathicity; format: functional, organism-based
Human respirovirus 3 = assay: Antiviral activity against Parainfluenza virus 3 infected in human HeLa cells assessed as inhibition of virus-induced cytopathicity; format: functional, organism-based; settings: Human respirovirus 3, HeLa
[3] = test system: Mammalian orthoreovirus 1; assay: Antiviral activity against Reovirus-1 infected in human HeLa cells assessed as inhibition of virus-induced cytopathicity; format: functional, organism-based; settings: Mammalian orthoreovirus 1, HeLa
[4] = test system: Vesicular stomatitis virus; assay: Antiviral activity against Vesicular stomatitis virus infected in human HeLa cells assessed as inhibition of virus-induced cytopathicity; format: functional, organism-based
[5] = test system: Respiratory syncytial virus; assay: Antiviral activity against Respiratory syncytial virus infected in human HeLa cells assessed as inhibition of virus-induced cytopathicity; format: functional, organism-based
Influenza A virus [6] = assay: Antiviral activity against Influenza A virus H1N1 infected in MDCK cells assessed as inhibition of virus-induced cytopathicity by MTS assay; format: functional, organism-based
Influenza A virus H3N2 [7] = assay: Antiviral activity against Influenza A virus H3N2 infected in MDCK cells assessed as inhibition of virus-induced cytopathicity by MTS assay; format: functional, organism-based
Influenza B virus [8] = assay: Antiviral activity against Influenza B virus infected in MDCK cells assessed as inhibition of virus-induced cytopathicity by MTS assay; format: functional, organism-based
Human alphaherpesvirus 3 [9] = assay: Antiviral activity against thymidine kinase expressing Varicella-Zoster virus infected in HEL cells assessed as reduction in virus plaque formation; format: functional, organism-based; settings: Human alphaherpesvirus 3, HEL
Human alphaherpesvirus 3 [10] = assay: Antiviral activity against thymidine kinase deficient Varicella-Zoster virus infected in HEL cells assessed as reduction in virus plaque formation; format: functional, organism-based; settings: Human alphaherpesvirus 3, HEL
Human betaherpesvirus 5 [11] = assay: Antiviral activity against Human cytomegalovirus AD169 infected in HEL cells assessed as inhibition of virus-induced cytopathicity; format: functional, organism-based; settings: Human betaherpesvirus 5, AD169, HEL
Human betaherpesvirus 5 [12] = assay: Antiviral activity against Human cytomegalovirus Davis infected in HEL cells assessed as inhibition of virus-induced cytopathicity; format: functional, organism-based; settings: Human betaherpesvirus 5, Davis
[13] = Cytotoxicity against HEL cells assessed as alteration of cell morphology by microscopic analysis; format: cell-based; settings: human
Outline: (§1)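 The value is the minimal cytotoxic concentration (MCC), the lowest concentration that causes a microscopically visible change in cell morphology. It was read in the same HEL or Vero cell cultures used for the antiviral tests.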

Sindbis virus = assay: Antiviral activity against Sindbis Virus infected in African green monkey Vero cells assessed as inhibition of virus-induced cytopathicity; format: functional, organism-based
Coxsackievirus B4 = assay: Antiviral activity against Coxsackie virus B4 infected in African green monkey Vero cells assessed as inhibition of virus-induced cytopathicity; format: functional, organism-based; settings: Enterovirus B
Punta Toro virus = assay: Antiviral activity against Punta Toro virus infected in African green monkey Vero cells assessed as inhibition of virus-induced cytopathicity; format: functional, organism-based
Yellow fever virus = assay: Antiviral activity against Yellow fever virus infected in African green monkey Vero cells assessed as inhibition of virus-induced cytopathicity; format: functional, organism-based
[14] = Cytotoxicity against African green monkey Vero cells assessed as alteration of cell morphology by microscopic analysis; format: cell-based; settings: chlorocebus sabaeus; outline: as §1
[15] = Cytotoxicity against human HeLa cells assessed as alteration of cell morphology by microscopic analysis; format: cell-based
[16] = Cytotoxicity against MDCK cells assessed as alteration of cell morphology by microscopic analysis; format: cell-based, Canis lupus familiaris; settings: dog
Influenza A virus [17] = assay: Antiviral activity against Influenza A virus H1N1 infected in MDCK cells assessed as inhibition of virus-induced visual cytopathicity; format: functional, organism-based
Influenza A virus H3N2 [18] = assay: Antiviral activity against Influenza A virus H3N2 infected in MDCK cells assessed as inhibition of virus-induced visual cytopathicity; format: functional, organism-based
Influenza B virus [19] = assay: Antiviral activity against Influenza B virus infected in MDCK cells assessed as inhibition of virus-induced visual cytopathicity; format: functional, organism-based

Structure (SMILES)	EC50 (Human alphaherpesvirus 1 [1])	EC50 (Human alphaherpesvirus 2)	EC50 (Human alphaherpesvirus 1 [2])	EC50 (Vaccinia virus)	EC50 (Human adenovirus 2)	EC50 (Human coronavirus 229E)	EC50 (Human respirovirus 3)	EC50 [3]	EC50 [4]	EC50 [5]	EC50 (Influenza A virus [6])	EC50 (Influenza A virus H3N2 [7])	EC50 (Influenza B virus [8])	EC50 (Human alphaherpesvirus 3 [9])	EC50 (Human alphaherpesvirus 3 [10])	EC50 (Human betaherpesvirus 5 [11])	EC50 (Human betaherpesvirus 5 [12])	MCC [13]	EC50 (Sindbis virus)	EC50 (Coxsackievirus B4)	also measured
C/C(=C\CP(=O)(N[C@@H](C)C(=O)OC(C)C)Oc1ccccc1)Cn1ccc(=O)[nH]c1=O (some centres undefined)	> 100 µM	> 100 µM	> 100 µM	> 100 µM	> 100 µM	> 100 µM	> 100 µM	> 100 µM	> 100 µM	> 100 µM	> 100 µM	> 100 µM	> 100 µM	> 100 µM	> 100 µM	> 100 µM	> 100 µM	> 100 µM	> 100 µM	> 100 µM	EC50 (Punta Toro virus): > 100 µM; EC50 (Yellow fever virus): > 100 µM; MCC [14]: > 100 µM; MCC [15]: > 100 µM; MCC [16]: > 100 µM; EC50 (Influenza A virus [17]): > 100 µM; EC50 (Influenza A virus H3N2 [18]): > 100 µM; EC50 (Influenza B virus [19]): > 100 µM
C/C(=C\CP(=O)(N[C@@H](C)C(=O)OCc1ccccc1)Oc1cccc2c1CCCC2)Cn1ccc(=O)[nH]c1=O (some centres undefined)	> 100 µM	> 100 µM	> 100 µM	> 100 µM	> 100 µM	> 100 µM	> 100 µM	> 100 µM	> 100 µM	> 100 µM	> 100 µM	> 100 µM	> 100 µM	55.7 µM	52.5 µM	> 100 µM	> 100 µM	> 100 µM	> 100 µM	> 100 µM	EC50 (Punta Toro virus): > 100 µM; EC50 (Yellow fever virus): > 100 µM; MCC [14]: ≥ 100 µM; MCC [15]: ≥ 100 µM; MCC [16]: > 100 µM; EC50 (Influenza A virus [17]): > 100 µM; EC50 (Influenza A virus H3N2 [18]): > 100 µM; EC50 (Influenza B virus [19]): > 100 µM
C/C(=C\CP(=O)(N[C@@H](C)C(=O)OCc1ccccc1)Oc1cccc2ccccc12)Cn1ccc(=O)[nH]c1=O (some centres undefined)	> 100 µM	> 100 µM	> 100 µM	> 100 µM	> 100 µM	> 100 µM	> 100 µM	> 100 µM	> 100 µM	> 100 µM	> 100 µM	> 100 µM	> 100 µM	100 µM	58.5 µM	> 100 µM	> 100 µM	> 100 µM	> 100 µM	> 100 µM	EC50 (Punta Toro virus): > 100 µM; EC50 (Yellow fever virus): > 100 µM; MCC [14]: > 100 µM; MCC [15]: > 100 µM; MCC [16]: > 100 µM; EC50 (Influenza A virus [17]): > 100 µM; EC50 (Influenza A virus H3N2 [18]): > 100 µM; EC50 (Influenza B virus [19]): > 100 µM
